Measurements as given in publication PMC8721254 (Journal of Advanced Research, 2021).

What was measured:
RBL-2H3 cells = assay: β-hexosaminidase; assay type: cell-based, rat; settings: DNP-HSA-induced degranulation of RBL-2H3
In short: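 Rat basophilic leukaemia RBL-2H3 cells were seeded at 72 × 10^3 cells/well and sensitized overnight with anti-DNP-HSA IgE, then moved to DMEM containing 1 mg/mL BSA. Test compound, vehicle (0.1% DMSO) or cromolyn was preincubated 5 min at 37 °C, and degranulation was triggered with DNP (10 ng/mL). After 1 h, supernatant β-hexosaminidase was read at 405 nm with p-nitrophenyl-N-acetyl-β-D-glucosaminide substrate. Values are relative to DNP-HSA as 100%, analysed by one-way ANOVA/Bonferroni.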

BSMCs [1] = assay: Membrane hyperpolarizing effects on BSMCs; assay type: cell-based; settings: reference NS1619 10 µM
BSMCs [2] = assay: Intracellular H2S release; assay type: cell-based; settings: WSP-1-preloaded BSMCs, 40 min
In short: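 Bronchial smooth muscle cells were grown at 37 °C in 5% CO2 with 1% pen/strep and seeded at 30 × 10^3 cells/well. Cells were loaded with the H2S-sensitive dye WSP-1, then exposed to test compound, vehicle, or diallyl disulfide as reference donor. Fluorescence was recorded spectrofluorometrically for 40 min and expressed as fluorescence index, mean ± SEM.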

[3] = tested on: OVA-induced allergic lung inflammation; assay: OVA-induced allergic lung inflammation and remodeling; assay type: in vivo, Balb/c mice; settings: mice, oral, equimolar doses equivalent to 5.5 mg/kg prednisone (compound 7 9.1 mg/kg); for number of peribronchiolar eosinophils / number of peribronchiolar mast cells: vs allergic mice; for peribronchiolar collagen density / peribronchiolar smooth muscle (α-actin): vs vehicle-treated allergic mice
In short: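 Male Balb/c mice, 4–5 weeks old (n = 5/group), sensitized with subcutaneous OVA on alum on days 1 and 11 plus intranasal OVA on day 11. Intranasal OVA challenges followed on two consecutive days weekly for six weeks; controls got saline. Oral dosing in 0.5% carboxymethyl cellulose (1 mL/kg) was given 30 min before each challenge, then daily for 4 weeks until euthanasia. Formalin-fixed lungs were scored for α-actin (immunohistochemistry) and collagen (Masson's trichrome); one-way ANOVA with Tukey test.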

[4] = Enzymatic stability in human serum; assay type: in vitro ADME
In short: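 Sterile-filtered human serum was spiked with test compound from a 10 mM DMSO stock (1% DMSO), in triplicate, at 37 °C. Aliquots taken at intervals up to 24 h were deproteinized with an equal volume of CH3CN containing 0.1% TFA. Samples were vortexed, sonicated 3 min, centrifuged 5 min at 2500 g, filtered, and analysed by C18 RP-HPLC against calibration standards. Half-life is reported as mean ± SD, n = 3.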

[5] = Chemical stability in simulated gastric fluid; assay type: physicochemical; settings: simulated gastric fluid (SGF) without pepsin, pH 1.2
In short: (§1)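 Test compound was taken from a 10 mM DMSO stock and diluted into PBS pH 7.4 or pepsin-free SGF pH 1.2 (0.5% DMSO final), in triplicate. Samples were incubated at 37 ± 0.5 °C for 24 h with sampling at intervals. Parent compound, glucocorticoid, H2S-donor moiety and succinate metabolite were quantified by C18 RP-HPLC (CH3CN/water 0.1% TFA gradient; UV 234/250/300 nm) against calibration standards. Results are % remaining, mean ± SD, n = 3.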

[6] = Chemical stability in saline phosphate buffer; assay type: physicochemical; settings: phosphate buffered saline (PBS), pH 7.4
In short: as §1

| half-life at 100 µM [4] [min] | remaining at 24 h, 50 µM [5] [%] | remaining at 24 h, 50 µM [6] [%] | Structure (SMILES) | inhibition of mast cell degranulation (β-hexosaminidase release) (RBL-2H3 cells; 300 µM) | hyperpolarizing effect compared to NS1619 10 µM (BSMCs [1]; 100 µM) | hyperpolarizing effect compared to NS1619 10 µM (BSMCs [1]; 300 µM) | Intracellular H2S release, fluorescence index (FI) (BSMCs [2]; 100 µM, vs vehicle) | Intracellular H2S release, fluorescence index (FI) (BSMCs [2]; 300 µM) | number of peribronchiolar eosinophils [3] | number of peribronchiolar mast cells [3] | peribronchiolar collagen density [3] | peribronchiolar smooth muscle (α-actin) [3] | inhibition of mast cell degranulation (β-hexosaminidase release) (RBL-2H3 cells; 100 and 300 µM) | Intracellular H2S release, fluorescence index (FI) (BSMCs [2]; 100 and 300 µM) |
| --- | --- | --- | --- | --- | --- | --- | --- | --- | --- | --- | --- | --- | --- | --- |
| 15 ± 2 | 99 ± 1 | 97 ± 1 | C[C@]12C=CC(=O)C=C1CC[C@@H]1[C@@H]2C(=O)C[C@@]2(C)[C@H]1CC[C@]2(O)C(=O)COC(=O)CCC(=O)Oc1ccc(C(N)=S)cc1 [Compound 7, 4-carbamothioylphenyl (2-((8S,9S,10R,13S,14S,17R)-17-hydroxy-10,13-dimethyl-3,11-dioxo-6,7,8,9,10,11,12,13,14,15,16,17-dodecahydro-3H-cyclopenta[a]phenanthren-17-yl)-2-oxoethyl) succinate] | – | about 240% | about 309% | – | – | significantly reduced | significantly reduced | significantly more efficient than the parent prednisone | significantly more efficient than the parent prednisone | significant inhibitory effect on mast cell degranulation | significant increase in the intracellular level of H2S |
| 9 ± 2 | 99 ± 1 | 99 ± 2 | C[C@]12C=CC(=O)C=C1CC[C@@H]1[C@@H]2C(=O)C[C@@]2(C)[C@H]1CC[C@]2(O)C(=O)COC(=O)CCC(=O)Oc1ccc(-c2cc(=S)ss2)cc1 [Compound 8, 2-((8S,9S,10R,13S,14S,17R)-17-hydroxy-10,13-dimethyl-3,11-dioxo-6,7,8,9,10,11,12,13,14,15,16,17-dodecahydro-3H-cyclopenta[a]phenanthren-17-yl)-2-oxoethyl (4-(3-thioxo-3H-1,2-dithiol-5-yl)phenyl) succinate] | – | – | – | – | – | – | – | – | – | – | did not cause any significant increase in fluorescence |
| 10 ± 1 | 99 ± 1 | 99 ± 2 | C[C@@H]1C[C@H]2[C@@H]3CCC4=CC(=O)C=C[C@]4(C)[C@@]3(F)[C@@H](O)C[C@]2(C)[C@@]1(O)C(=O)COC(=O)CCC(=O)Oc1ccc(-c2cc(=S)ss2)cc1 [Compound 6, 2-((8S,9R,10S,11S,13S,14S,16R,17R)-9-fluoro-11,17-dihydroxy-10,13,16-trimethyl-3-oxo-6,7,8,9,10,11,12,13,14,15,16,17-dodecahydro-3H-cyclopenta[a]phenanthren-17-yl)-2-oxoethyl (4-(3-thioxo-3H-1,2-dithiol-5-yl)phenyl) succinate] | – | – | – | – | – | – | – | – | – | – | did not cause any significant increase in fluorescence |

More lines, now with the values behind:

| Structure (SMILES) | half-life at 100 µM [4] [min] | remaining at 24 h, 50 µM [5] [%] | remaining at 24 h, 50 µM [6] [%] | inhibition of mast cell degranulation (β-hexosaminidase release) (RBL-2H3 cells; 300 µM) | hyperpolarizing effect compared to NS1619 10 µM (BSMCs [1]; 100 µM) | hyperpolarizing effect compared to NS1619 10 µM (BSMCs [1]; 300 µM) | Intracellular H2S release, fluorescence index (FI) (BSMCs [2]; 100 µM, vs vehicle) | Intracellular H2S release, fluorescence index (FI) (BSMCs [2]; 300 µM) | number of peribronchiolar eosinophils [3] | number of peribronchiolar mast cells [3] | peribronchiolar collagen density [3] | peribronchiolar smooth muscle (α-actin) [3] | inhibition of mast cell degranulation (β-hexosaminidase release) (RBL-2H3 cells; 100 and 300 µM) | Intracellular H2S release, fluorescence index (FI) (BSMCs [2]; 100 and 300 µM) |
| --- | --- | --- | --- | --- | --- | --- | --- | --- | --- | --- | --- | --- | --- | --- |
| NC(=S)c1ccc(O)cc1 [TBZ, 4-hydroxy-thiobenzamide, reference compound] | – | – | – | significant inhibition of RBL-2H3 degranulation | 38% | 43% | slight increase of FI | massive increase in FI | – | – | – | – | – | – |
| C[C@]12C=CC(=O)C=C1CC[C@@H]1[C@@H]2C(=O)C[C@@]2(C)[C@H]1CC[C@]2(O)C(=O)CO [Compound 2, prednisone, reference compound] | – | – | – | – | – | – | – | – | significantly reduced | significantly reduced | efficient in reducing | efficient in reducing | totally inactive | – |
| C=CCSSCC=C [DADS, diallyl disulfide, reference compound] | – | – | – | – | – | – | significant FI increase | – | – | – | – | – | – | – |
